This is one part of a sample in which hits are shown more often than they occur.
E-selectin induc: induces E-selectin expression in human endothelial cells | activation, % at 7.58 µM | AID 686992 | HUVEC E-selectin immunofluorescence imaging; normalized: neutral wells 0, TNF-alpha wells 100 | actives 0.37% (n = 260,000) | P16581;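 active means mean E-selectin-positive cell signal at least 10% of the positive control, reached in at least 60% of replicates, without over 20% cell loss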
Target sequence (P16581 whole entry, looked up): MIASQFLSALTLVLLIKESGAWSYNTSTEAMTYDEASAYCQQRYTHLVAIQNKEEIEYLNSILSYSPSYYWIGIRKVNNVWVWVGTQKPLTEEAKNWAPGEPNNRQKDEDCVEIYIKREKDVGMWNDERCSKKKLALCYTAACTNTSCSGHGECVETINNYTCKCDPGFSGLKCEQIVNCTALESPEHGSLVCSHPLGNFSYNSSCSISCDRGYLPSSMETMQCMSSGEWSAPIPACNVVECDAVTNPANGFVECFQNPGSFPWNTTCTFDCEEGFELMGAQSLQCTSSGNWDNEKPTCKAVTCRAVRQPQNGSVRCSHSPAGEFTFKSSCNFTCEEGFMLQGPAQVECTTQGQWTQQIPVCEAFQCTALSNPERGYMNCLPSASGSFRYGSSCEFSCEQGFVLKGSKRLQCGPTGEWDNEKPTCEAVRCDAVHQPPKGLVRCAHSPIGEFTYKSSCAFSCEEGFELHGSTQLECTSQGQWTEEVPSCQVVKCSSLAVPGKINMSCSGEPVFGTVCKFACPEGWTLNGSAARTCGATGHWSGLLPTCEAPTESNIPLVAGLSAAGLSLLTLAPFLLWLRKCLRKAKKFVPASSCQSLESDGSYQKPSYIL
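Read-out basis: % PE-positive cells; Test system: HUVEC primary endothelial cells; Technique: immunofluorescence imaging; Dosing: single-point compound dose.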
* = called active by the depositor.

SMILES | E-selectin induc
C[C@@H]1CCCCO[C@@H](CN(C)C(=O)c2ccccc2)[C@H](C)CN([C@@H](C)CO)C(=O)c2cc(NC(=O)CCCN(C)C)ccc2O1 | 0
C/C=C/c1ccc2c(c1)O[C@H](CN(C)C(=O)C1CC1)[C@@H](C)CN([C@H](C)CO)S2(=O)=O | 0
C[C@@H]1CN([C@H](C)CO)C(=O)c2cc(-c3ccccc3F)cnc2O[C@@H]1CN(C)Cc1ccc(F)cc1 | 0
O=C(Nc1ccc([N+](=O)[O-])cc1)N1CCCCCC1 | 0
CC(C)(C)c1ccc(NC(=O)N2CCCN(c3ccc([N+](=O)[O-])cn3)CC2)cc1 | 76*
CCOc1ccc(C2C(C(=O)c3ccco3)=C(O)C(=O)N2Cc2cccnc2)cc1 (configuration not stated) | 2
CCCNC(=O)N1C[C@@H](C)[C@@H](OC)CN(C)C(=O)c2ccc(NC(=O)C3CCC3)cc2OC[C@H]1C | 0
COc1cccc(NC(=O)N2CC3(C2)[C@H](c2ccccc2)[C@H](CO)N3C(=O)C2CCCC2)c1 | 0
CCCN1CCN(C(=O)c2ccc(CS(=O)c3ccc(Cl)cc3)o2)CC1 (configuration not stated) | 49*
CCn1c(SCC(=O)N(C)C2CCCCC2)nc2cc(S(N)(=O)=O)ccc21 | 0
CCC(=O)N1[C@@H](CO)[C@@H](c2ccccc2)C12CN(C(=O)NC1CCCC1)C2 | 0
O=C(C[C@@H]1CC[C@H]2[C@@H](COC[C@@H](O)CN2Cc2ccccc2F)O1)N1CCc2ccccc2C1 | 0
C[C@H](CO)N1C[C@H](C)[C@@H](CN(C)C(=O)NC2CCCCC2)OCCCC[C@H](C)Oc2ccc(NC(=O)c3ccncc3)cc2C1=O | 0
Cc1cc(C)c2sc(NNC(=O)C3COc4ccccc4O3)nc2c1 (configuration not stated) | 83*
O=C(COC(=O)c1ccccc1)Nc1ccc2[nH]c(=O)[nH]c2c1 | 1
Cc1ccc(S(=O)(=O)NCc2cccc([N+](=O)[O-])c2)cc1 | -1
CNC[C@@H]1Oc2ccc(NC(=O)C3CC3)cc2CC(=O)N([C@@H](C)CO)C[C@@H]1C | 0
CCOC(=O)C1(Cc2ccccc2C)CCCN(C(=O)c2sccc2C)C1 (configuration not stated) | 0
C[C@H]1CN([C@@H](C)CO)C(=O)Cc2cc(NC(=O)CCN3CCOCC3)ccc2O[C@@H]1CN(C)Cc1ccc(-c2ccccc2)cc1 | 0
C[C@H]1CN([C@@H](C)CO)C(=O)c2cc(N(C)C)ccc2O[C@@H]1CN(C)S(=O)(=O)c1cn(C)cn1 | -3
Cc1ccccc1CN1CCN(S(=O)(=O)c2ccc(Cl)s2)CC1 | 290*
O=C(Cc1ccncc1)NCC[C@H]1CC[C@H](NC(=O)Nc2ccc(F)cc2)[C@H](CO)O1 | 0
CC(C)NC(=O)N[C@@H]1CC[C@@H](CCn2cc(-c3ccccc3)nn2)O[C@@H]1CO | 0
Cc1ccc(S(=O)(=O)NCc2ccc3c(c2)cc(C)n3C)cc1 | 63*
Cc1nn(C)cc1NC(=O)C[C@H]1CC[C@H]2[C@H](COc3ccc(NC(=O)C(C)C)cc3C(=O)N2C)O1 | 0
SMILES | E-selectin induc
COc1ccc(OC)c(C(=O)Nc2ccc3[nH]ccc3c2)c1 | 8
C[C@@H]1CN([C@H](C)CO)C(=O)c2cc(NS(=O)(=O)c3cccs3)ccc2O[C@@H]1CN(C)S(C)(=O)=O | -6
CCOC(=O)c1nc2c(ccc3ccccc32)cc1C | 0
Cc1ccc(NC(=O)C(=O)C2C(=O)Nc3ccccc32)cc1 (configuration not stated) | 1
COc1ccc(NC(=O)Nc2cccc3c2O[C@@H](CN(C)Cc2ccc(Cl)c(Cl)c2)[C@@H](C)CN([C@@H](C)CO)C3=O)cc1 | -7
COc1cccc(CNC(=O)c2cc3c(c(-c4cccc(-c5ccncc5)c4)n2)[C@@H](CCO)N([S@](=O)C(C)(C)C)C3)c1 | 0
CC(=O)N(C)C[C@H]1Oc2ncc(C#C[C@H](C)O)cc2C(=O)N([C@H](C)CO)C[C@@H]1C | 0
COc1ccc(CCCc2nc3ccccc3[nH]2)cc1 | 0
C=CCn1c(SCC(=O)Nc2nc3ccccc3s2)nc(O)c(CC)c1=O | 33*
COc1ccc2c3c([nH]c2c1)[C@H](CO)N(S(C)(=O)=O)CC31CN(CC2CC2)C1 | 0
CO[C@@H]1CN(C)C(=O)c2cc(NS(=O)(=O)c3cccc(C)c3)ccc2OC[C@@H](C)NC[C@@H]1C | 0
CNC[C@@H]1OCCCC[C@H](C)Oc2ccc(NC(=O)NC3CCCCC3)cc2C(=O)N([C@@H](C)CO)C[C@H]1C | 0
C[C@@H]1CN([C@H](C)CO)C(=O)c2cccc(NC(=O)C3CC3)c2O[C@H]1CN(C)Cc1ccc2c(c1)OCO2 | -1
C[C@@H]1CN([C@H](C)CO)C(=O)c2cc(NS(=O)(=O)c3cccs3)ccc2O[C@H]1CN(C)S(C)(=O)=O | 33*
CN1C(=O)c2cc(NS(C)(=O)=O)ccc2OC[C@H]2O[C@@H](CC(=O)O)CC[C@H]21 | 0
CN1CCN(C(=O)C[C@H]2C[C@@H]3c4cc(NC(=O)Cc5ccncc5)ccc4O[C@@H]3[C@@H](CO)O2)CC1 | 0
CC(C)(C)S(=O)(=O)c1cnc(-c2cnccn2)nc1N | 46*
C[C@H]1CN([C@@H](C)CO)C(=O)c2cc(NC(=O)Nc3ccc(F)cc3)ccc2O[C@H]1CN(C)Cc1ccc(C(=O)O)cc1 | -3
CCOC(=O)c1cnc2c(C)c(Cl)ccc2c1N1CCOCC1 | 0
O=C1Nc2ccccc2C1Cc1ccccn1 (configuration not stated) | 48*
COc1ccc(NC(=O)c2ccc3c(c2)OCCO3)cc1OC | 0
COc1ccc(-c2cc(N3CCN(CCO)CC3)n3nccc3n2)cc1 | 0
Cc1noc(C)c1S(=O)(=O)Nc1ccc2c(c1)C(=O)N([C@H](C)CO)C[C@@H](C)[C@H](CN(C)Cc1ccncc1)O2 | 57*
Cn1c(N)c(C(=O)COC(=O)CCc2ccccc2)c(=O)n(C)c1=O | 107*
Cc1cc(C)c(C(=O)N(C)CC2CCCN(CCc3ccccc3F)C2)o1 (configuration not stated) | -1
SMILES | E-selectin induc
COc1ccc(S(=O)(=O)Nc2ccc3c(c2)CC(=O)N([C@@H](C)CO)C[C@@H](C)[C@@H](CN(C)S(=O)(=O)c2ccc(Cl)cc2)O3)cc1 | 0
CN(C)c1ccc(NC(=S)NC23CC4CC(CC(C4)C2)C3)cc1 | 73*
COc1ccc(S(=O)(=O)N2CC3(CN(Cc4ccccc4OC)[C@@H](CO)c4[nH]c5cc(OC)ccc5c43)C2)cc1 | 1
C[C@@H]1CN([C@@H](C)CO)C(=O)Cc2cc(NC(=O)Nc3ccc(F)cc3)ccc2O[C@H]1CN(C)S(=O)(=O)c1ccc(Cl)cc1 | -14
C[C@H]1CN([C@@H](C)CO)C(=O)Cc2cc(NC(=O)Nc3ccc(C(F)(F)F)cc3)ccc2O[C@@H]1CN(C)Cc1ccc(Oc2ccccc2)cc1 | 1
C[C@@H]1CN([C@H](C)CO)C(=O)c2cc(NC(=O)Nc3ccc4c(c3)OCO4)ccc2O[C@H]1CN(C)S(=O)(=O)c1ccc(F)cc1 | 51*
C[C@H]1CN([C@@H](C)CO)C(=O)c2cc(NC(=O)Cc3cn(C)c4ccccc34)ccc2O[C@H]1CN(C)Cc1ccc2c(c1)OCO2 | 12
N#Cc1ccc(-c2ccc3c(c2)[C@H]2[C@H](CCN2S(=O)(=O)c2ccccc2F)[C@@H](CO)N3)cc1 | 0

Screening results as filed in PubChem BioAssay.
